ChEMBL document CHEMBL3407477, “Synthesis and biological evaluation of compact, conformationally constrained bifunctional opioid agonist - neurokinin-1 antagonist peptidomimetics” (Eur J Med Chem, 2015)
Activity calls are given as the source filed them.

Key:
Rattus norvegicus [1] = species: Rattus norvegicus; assay: Selectivity ratio of Ki for rat brain DOR to Ki for rat brain MOR
Rattus norvegicus [2] = species: Rattus norvegicus; assay: Antinociceptive activity in Wistar rat at 0.1 to 11 nmol, it after 30 mins to 2 hrs by tail flick test; format: functional, organism-based
Rattus norvegicus [3] = assay: Toxicity in Wistar rat assessed as seizures at 9.5 nmol, iv; format: organism-based; details: in vivo
Rattus norvegicus [4] = assay: Toxicity in Wistar rat assessed as death at 9.5 nmol, iv; format: organism-based; details: in vivo
Rattus norvegicus [5] = species: Rattus norvegicus; assay: Antiallodynic effect in Wistar rat chronic constriction injury model at 0.1 to 1 nmol, it measured 7 days post CCI challenge by Von Frey test; format: functional, organism-based
How it was run: (§1)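 Male Wistar rats (300-350 g) with i.t. catheters (L4-L6) had CCI made by four loose silk ligatures on the right sciatic nerve. On day 7 they received a single i.t. dose in water for injection. Mechanical allodynia was measured 30 min later with an automatic von Frey device (0.5-26 g) on the midplantar hind paw. Data are %MPE, 6-12 rats/group, ANOVA with Bonferroni.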

Rattus norvegicus [6] = species: Rattus norvegicus; assay: Antiallodynic effect in Wistar rat chronic constriction injury model at 1 nmol, it measured 7 days post CCI challenge by Von Frey test; format: functional; how it was run: as §1
Rattus norvegicus [7] = species: Rattus norvegicus; assay: Antinociceptive activity in Wistar rat at 1 nmol, it after 30 mins by tail flick test; format: functional
How it was run: (§2)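 Naive male Wistar rats (250-300 g) with i.t. catheters received a single i.t. injection in water for injection (5 µl plus 10 µl flush), 7 days after catheter implantation. Tail-flick latency to a light-bulb heat stimulus at two-thirds of tail length was read 30 min post-dose (timepoints up to 180 min), with a 9 s cut-off. Data are %MPE = (TL-BL)/(cut-off-BL)×100, 7-12 rats/group, ANOVA with Bonferroni.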

Rattus norvegicus [8] = species: Rattus norvegicus; assay: Toxicity in Wistar rat chronic constriction injury model at 1 nmol, it measured 7 days post CCI challenge; format: organism-based; details: in vivo, icv_or_intrathecal, 168 h
Rattus norvegicus [9] = species: Rattus norvegicus; assay: Toxicity in Wistar rat chronic constriction injury model at 11 nmol, it measured 7 days post CCI challenge; format: organism-based; details: in vivo, icv_or_intrathecal, 168 h
Rattus norvegicus [10] = species: Rattus norvegicus; assay: Reduction of hyperalgesia in Wistar rat chronic constriction injury model at 1 nmol, it measured 7 days post CCI challenge by cold plate test; format: functional, organism-based
How it was run: (§3)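 In catheterized male Wistar rats with sciatic CCI, a single i.t. dose in water for injection was given on day 7. Thermal hyperalgesia was measured 30 min later as latency to hind-paw shake on a 5 °C cold plate. Data are %MPE, 6-12 rats/group, ANOVA with Bonferroni.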

Rattus norvegicus [11] = assay: Antinociceptive activity in it dosed Wistar rat after 30 mins by tail flick test; format: functional; how it was run: as §2
Rattus norvegicus [12] = assay: Antiallodynic effect in it dosed Wistar rat measured 7 days post CCI challenge by Von Frey test; format: functional; how it was run: as §1
Rattus norvegicus [13] = assay: Reduction of hyperalgesia in it dosed Wistar rat measured 7 days post CCI challenge by cold plate test; format: functional; how it was run: as §3
Rattus norvegicus [14] = assay: Antiallodynic effect in Wistar rat chronic constriction injury model assessed as tolerance to neuropathic pain at 1 nmol, it qd for 6 days administered from 7 days post CCI challenge to day 13 by Von Frey test; format: functional, organism-based
How it was run: (§4)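 CCI Wistar rats received once-daily i.t. injections (morphine 3.5 nmol, hybrids 1 nmol, in water for injection) from day 7 to day 13 after CCI. Von Frey and 5 °C cold plate tests were run 30 min after each dose. Data are %MPE and AUC, 12-16 rats/group, ANOVA with Bonferroni.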

Rattus norvegicus [15] = assay: Antiallodynic effect in Wistar rat chronic constriction injury model assessed as tolerance to neuropathic pain at 1 nmol, it qd for 6 days administered from 7 days post CCI challenge to day 13 by cold plate test; format: functional, organism-based; how it was run: as §4
Rattus norvegicus [16] = assay: Antiallodynic effect in Wistar rat chronic constriction injury model assessed as cross tolerance developement pretreated with morphine at 3.5 nmol, it qd for 6 days administered from 7 days post CCI challenge to day 13 measured 30 mins post compound challenge by Von Frey test; format: functional, organism-based
How it was run: (§5)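 CCI Wistar rats were made tolerant by 6 days of once-daily i.t. dosing (morphine 3.5 nmol or hybrid 1 nmol). On day 13 they received a single i.t. challenge (morphine 3.5 nmol or hybrid 1 nmol) against repeated-vehicle controls. Von Frey and cold plate tests were run 30 min later. Data are %MPE, 6-8 rats/group, ANOVA with Bonferroni.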

Rattus norvegicus [17] = assay: Antiallodynic effect in Wistar rat chronic constriction injury model assessed as cross tolerance developement pretreated with morphine at 3.5 nmol, it qd for 6 days administered from 7 days post CCI challenge to day 13 measured 30 mins post compound challenge by cold plate test; format: functional, organism-based; how it was run: as §5
Rattus norvegicus [18] = species: Rattus norvegicus; assay: Antinociceptive activity in Wistar rat at 0.1 nmol, it after 30 mins by tail flick test; format: functional; how it was run: as §2

Which results are given for `Cc1cc(O)cc(C)c1C[C@H](N)C(=O)N[C@H](CCCNC(=N)N)C(=O)N[C@H]1Cc2ccccc2CN(CCC(=O)N(C)Cc2ccccc2)C1=O`?
Ratio Ki (Rattus norvegicus [1]): 3.5; Activity (Rattus norvegicus [2]): Active; Activity (Rattus norvegicus [3]): Non-toxic; Activity (Rattus norvegicus [4]): Non-toxic; Activity (Rattus norvegicus [5]): Active; MPE (Rattus norvegicus [6]): 80%; MPE (Rattus norvegicus [7]): 30%; Activity (Rattus norvegicus [8]): Non-toxic; Activity (Rattus norvegicus [9]): Toxic; Activity (Rattus norvegicus [10]): Active; ED50 (Rattus norvegicus [11]): 2.78 nmol; ED50 (Rattus norvegicus [12]): 0.24 nmol; ED50 (Rattus norvegicus [13]): 0.34 nmol; Activity (Rattus norvegicus [14]): Active; Activity (Rattus norvegicus [15]): Active; Activity (Rattus norvegicus [16]): inactive; Activity (Rattus norvegicus [17]): inactive; MPE (Rattus norvegicus [18]): 8.9%
